Assay results taken from PubChem BioAssay AID2607 (Broad Institute, 2010).

system: DRD fibroblasts (non-viral oncogenic) viability, Alamar Blue fluorescence, 48 h; experiment: killing of non-viral oncogenic fibroblasts – cell-based, fluorescence, Alamar Blue, powder samples, dose response (AID 2607)
How it was run: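 Test system: DRD fibroblast cells. Buffer or medium: DMEM and M199 growth medium with fetal bovine serum. Doses: 2-fold series, 0.01–5.33 µg/mL final. Schedule: 48 h compound exposure, 37 °C, then ~16 h alamar blue. Signal: Alamar blue fluorescence, ex 544/em 590 nm.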

Compound	EC50 [nM]
COc1ccc(C(C(=O)NC2CCCCC2)N(C(=O)CCl)c2ccc(C)cc2)cc1 (centres undefined)	143
COc1ccc(CN(CCC(c2ccccc2)c2ccc(OC(C)C)cc2)C(=O)CCl)cc1OC (centres undefined)	622
COc1cccc(N(C(=O)CCl)C(C(=O)NCCc2ccccc2)c2cccs2)c1 (centres undefined)	145
COc1ccc(C(C(=O)NC2CCCCC2)N(C(=O)CCl)c2cccc(Cl)c2)cc1 (centres undefined)	137
COc1ccc(N(C(=O)CCl)C(C(=O)NCCc2ccccc2)c2cccs2)cc1Cl (centres undefined)	34
Nc1nc(CCl)nc(Nc2ccc3ccccc3c2)n1	82
Cc1ccc(N(C(=O)CCl)C(C(=O)NC2CCCCC2)c2cccnc2)cc1C (centres undefined)	147
O=C(CCl)N=c1sccn1Cc1ccccc1Cl	183
CCCCCCCN(C(=O)CCl)c1cccc(C)c1	171
CCOc1ccc(Nc2nc(N)nc(CCl)n2)cc1	183
C=CCOc1ccccc1CN(C(=O)CCl)c1ccc2c(c1)OCO2	1140
COC(=O)[C@@H]1Cc2c([nH]c3ccccc23)C(C)(C)N1C(=O)CCl	467
COc1ccc(N(C(=O)CCl)C(C(=O)NCCc2ccccc2)c2cccs2)cc1 (centres undefined)	214
Cc1ccc(C2CC(c3cccs3)=NN2C(=O)CCl)cc1 (centres undefined)	1210
